Measured values reported in ChEMBL document CHEMBL3044910, “Antifeedant activity of some pentacyclic triterpene acids and their fatty acid ester analogues” (2003).
Active and inactive are the calls of the source. The rule behind the calls is not given here.

Legend:
Format in all cases: functional
Design in all cases: scale not given: the % may be the effect or the level left
Spodoptera litura [1] = experiment: Antifeedant activity against fourth-instar larval stage of Spodoptera litura reared on castor leaves assessed as decrease in food consumption at 150 ug/cm2 after 48 hr by no-choice leaf disk assay relative to untreated control
Outline: (§1)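 Larvae reared on fresh castor leaves at 27 ± 1 °C, 65 ± 5% RH, 14:10 light:dark; freshly molted fourth instars used. Treated leaf disks placed with larvae in Petri dishes; leaf area consumed in treated and control disks measured by planimeter. Percent protection corrected for control by Singh and Panth formula; mean with standard deviation reported.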

Spodoptera litura [2] = experiment: Antifeedant activity against fourth-instar larval stage of Spodoptera litura reared on castor leaves assessed as decrease in food consumption at 50 to 150 ug/cm2 measured after 48 hr by no-choice leaf disk assay relative to untreated control
Outline: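 Larvae reared on fresh castor leaves at 27 ± 1 °C, 65 ± 5% relative humidity, 14:10 light:dark; freshly molted fourth-instar larvae used. No-choice leaf disk test in Petri dish at 150, 100 and 50 µg/cm2. Leaf area consumed measured by planimeter at 6, 12, 24 and 48 h in treated and control disks. Percent protection corrected for control protection; mean with standard deviation.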

Spodoptera litura [3] = experiment: Antifeedant activity against fourth-instar larval stage of Spodoptera litura reared on castor leaves assessed as decrease in food consumption at 100 ug/cm2 after 48 hr by no-choice leaf disk assay relative to untreated control; outline: as §1
Spodoptera litura [4] = experiment: Antifeedant activity against fourth-instar larval stage of Spodoptera litura reared on castor leaves assessed as decrease in food consumption at 50 ug/cm2 after 48 hr by no-choice leaf disk assay relative to untreated control; outline: as §1

| Structure (SMILES) | Activity (Spodoptera litura [1]) | Activity (Spodoptera litura [2]) [%] | Activity (Spodoptera litura [3]) | Activity (Spodoptera litura [4]) [%] |
| --- | --- | --- | --- | --- |
| C/C=C(\C)C(=O)O[C@H]1C[C@@H](OC(C)=O)[C@@]2(C(=O)OC)CO[C@H]3[C@@H](O)[C@@](C)([C@]45O[C@@]4(C)[C@H]4C[C@@H]5O[C@@H]5OC=C[C@@]54O)[C@H]4[C@]1(CO[C@]4(O)C(=O)OC)[C@@H]32 [AZADIRACTIN] | >50% | 81 | 40% |  |
| CCCCCCCCCCCCCCCCCC(=O)O[C@H]1CC[C@]2(C)[C@H]3CC=C4[C@@H]5[C@@H](C)[C@H](C)CC[C@]5(C(=O)O)CC[C@@]4(C)[C@]3(C)CC[C@H]2C1(C)C [URS-12-ENE-28-CARBOXY-3BETA-OCTADECANOATE] | >50% |  | 40% | 74 |
| CCCCCCCCCCCCCCCC(=O)O[C@H]1CC[C@]2(C)[C@H]3CC=C4[C@@H]5CC(C)(C)CC[C@]5(C(=O)O)CC[C@@]4(C)[C@]3(C)CC[C@H]2C1(C)C [OLEAN-12-ENE-28-CARBOXY-3BETA-HEXADECANOATE] | >50% |  | 40% | 71 |
| CCCCCCCCCCCCCCCCCC(=O)O[C@H]1CC[C@]2(C)[C@H]3CC=C4[C@@H]5CC(C)(C)CC[C@]5(C(=O)O)CC[C@@]4(C)[C@]3(C)CC[C@H]2C1(C)C | Active |  | Active |  |
| CC1(C)CC[C@]2(C(=O)O)CC[C@]3(C)C(=CC[C@@H]4[C@@]5(C)CC[C@H](O)C(C)(C)[C@@H]5CC[C@]43C)[C@@H]2C1 [OLEANOLIC_ACID] | Active |  | 40% |  |
| C[C@H]1[C@H](C)CC[C@]2(C(=O)O)CC[C@]3(C)C(=CC[C@@H]4[C@@]5(C)CC[C@H](O)C(C)(C)[C@@H]5CC[C@]43C)[C@H]12 [URSOLIC ACID] | >50% |  | 40% |  |
| CCCCCCCCCCCCCCCC(=O)O[C@H]1CC[C@]2(C)[C@H]3CC=C4[C@@H]5[C@@H](C)[C@H](C)CC[C@]5(C(=O)O)CC[C@@]4(C)[C@]3(C)CC[C@H]2C1(C)C | >50% |  | 40% | >50 |
| CCCCCCCCCCCCCC(=O)O[C@H]1CC[C@]2(C)[C@H]3CC=C4[C@@H]5[C@@H](C)[C@H](C)CC[C@]5(C(=O)O)CC[C@@]4(C)[C@]3(C)CC[C@H]2C1(C)C [URS-12-ENE-28-CARBOXY-3BETA-TETRADECANOATE] | >50% |  | 40% | >50 |
| CCCCCCCCCCCC(=O)O[C@H]1CC[C@]2(C)[C@H]3CC=C4[C@@H]5[C@@H](C)[C@H](C)CC[C@]5(C(=O)O)CC[C@@]4(C)[C@]3(C)CC[C@H]2C1(C)C [URS-12-ENE-28-CARBOXY-3BETA-DODECANOATE] | >50% |  | 40% |  |
